# From ChEMBL document CHEMBL1142651, “Design and synthesis of conformationally constrained Grb2 SH2 domain binding peptides employing alpha-methylphenylalanyl based phosphotyrosyl mimetics” (J Med Chem, 2005)
# “And” between values parts separate entries of the source, which are not always exact repeats. Equal entries are not always repeated.
# Assays:
# [1] = target: T1, Growth factor receptor-bound protein 2 (Homo sapiens, UniProt P62993); assay: In vitro binding affinity for growth factor receptor bound protein 2 SH2 domain from human breast cancer cells; type: cell-based, Cancer cell lines
# Summary of the method: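 SPR: Grb2 SH2 protein (b-Grb2) amine-coupled to CM5 dextran chip at 2500-5000 RU. Ligands 1.25-1500 nM in PBS pH 7.4 running buffer, injected at 25 °C in increasing order, in duplicate, 1 min association, 3 min dissociation, no regeneration. Double-referenced against a blank surface and buffer injections. KD from global fit (1:1 or heterogeneity model) of at least four independent data sets.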
# Target sequence in this assay (P62993 whole entry, the tested form may be a part): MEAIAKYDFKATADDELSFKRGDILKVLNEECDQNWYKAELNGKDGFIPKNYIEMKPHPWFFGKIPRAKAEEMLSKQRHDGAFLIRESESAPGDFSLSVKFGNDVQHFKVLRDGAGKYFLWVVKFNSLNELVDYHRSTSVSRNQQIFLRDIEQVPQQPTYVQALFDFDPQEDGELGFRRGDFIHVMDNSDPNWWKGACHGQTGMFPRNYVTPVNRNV
# [2] = target: T1, Growth factor receptor-bound protein 2; assay: In vitro dissociation rate constant for growth factor receptor bound protein 2 SH2 domain from human breast cancer cells; conditions: cancer cell lines
# Target sequence in this assay (P62993 whole entry, the tested form may be a part): as above
# [3] = target: T1, Growth factor receptor-bound protein 2; assay: In vitro relative association value for growth factor receptor bound protein 2 SH2 domain from human breast cancer cells; type: cell-based; conditions: Cancer cell lines
# Target sequence in this assay (P62993 whole entry, looked up, the tested form may be a part): as the sequence (P62993 whole entry, the tested form may be a part) above
SMILES,Kd [1],koff [2],Ka [3]
C[C@@]1(Cc2ccc(P(=O)(O)O)cc2)NC(=O)CC(c2ccc(CP(=O)(O)O)cc2)/C=C/C[C@@H](Cc2cccc3ccccc23)CNC(=O)[C@H](CC(N)=O)NC1=O (stereo in doubt; 10),2.28 nM and 4.3 nM,,
C[C@@]1(Cc2ccc(P(=O)(O)O)cc2)NC(=O)CC(c2ccc(CP(=O)(O)O)cc2)/C=C/C[C@@H](Cc2cccc3ccccc23)CNC(=O)[C@H](CC(N)=O)NC1=O (stereo in doubt; 10B) [listing 1 of 2 here],72 nM,0.018 s⁻¹,
C[C@@]1(Cc2ccc(P(=O)(O)O)cc2)NC(=O)CC(c2ccc(CP(=O)(O)O)cc2)/C=C/C[C@@H](Cc2cccc3ccccc23)CNC(=O)[C@H](CC(N)=O)NC1=O (stereo in doubt; 10A) [listing 1 of 2 here],,,6.5e+06 1/M·1/S
C[C@@]1(Cc2ccc(P(=O)(O)O)cc2)NC(=O)CC(c2ccc(CP(=O)(O)O)cc2)/C=C/C[C@@H](Cc2cccc3ccccc23)CNC(=O)[C@H](CC(N)=O)NC1=O (stereo in doubt; 10B) [listing 2 of 2 here],,,230000 1/M·1/S
C[C@@]1(Cc2ccc(P(=O)(O)O)cc2)NC(=O)CC(c2ccc(CP(=O)(O)O)cc2)/C=C/C[C@@H](Cc2cccc3ccccc23)CNC(=O)[C@H](CC(N)=O)NC1=O (stereo in doubt; 10A) [listing 2 of 2 here],0.097 nM,0.00063 s⁻¹,
